# Target: T1, Cannabinoid receptor 1 (Homo sapiens, UniProt P21554)
# Experiment: Agonist activity at human CB1 receptor expressed in Sf9 cells by GTP-europium binding assay
# Details: not given
# How it was run: (§1)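 Membranes were from Sf9 insect cells cotransfected with CB1 or CB2 plus Gαi3 (Bmax 1.7 pmol/mL). Compound (0.01 nM–10 µM, 1% DMSO final) was added to buffer with Hepes, BSA, 10 mM MgCl2, 150 mM NaCl, 5 µM GDP, 10 nM GTP-europium, saponin and membranes (CB1 4.5 µg/well, CB2 14 µg/well). 100% efficacy was set by 3 µM reference agonist.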
# T1 sequence (P21554 whole entry): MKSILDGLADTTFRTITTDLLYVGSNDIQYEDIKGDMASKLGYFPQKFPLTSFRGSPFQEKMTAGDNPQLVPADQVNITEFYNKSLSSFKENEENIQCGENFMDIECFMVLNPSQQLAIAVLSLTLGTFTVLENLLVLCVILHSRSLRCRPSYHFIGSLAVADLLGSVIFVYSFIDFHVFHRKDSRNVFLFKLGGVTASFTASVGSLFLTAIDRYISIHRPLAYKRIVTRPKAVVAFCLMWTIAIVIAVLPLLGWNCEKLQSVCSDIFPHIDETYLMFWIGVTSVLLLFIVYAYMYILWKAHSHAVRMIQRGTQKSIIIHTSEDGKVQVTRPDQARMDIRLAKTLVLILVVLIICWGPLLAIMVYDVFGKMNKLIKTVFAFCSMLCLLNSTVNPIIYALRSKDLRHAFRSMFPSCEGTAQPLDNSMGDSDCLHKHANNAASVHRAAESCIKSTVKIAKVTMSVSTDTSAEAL
row,Structure (SMILES),EC50
1,O=C(CCc1nc(-c2ccc(F)cc2Cl)no1)Nc1cnc2ccc(Cl)cc2c1,0.9 nM
2,O=C(CCc1nc(-c2ccc(F)cc2Cl)no1)Nc1nnc(N2CCCCC2)s1,211 nM
3,N#Cc1cc(NC(=O)CCc2nc(-c3ccc(F)cc3Cl)no2)cnc1OCC(F)(F)F,> 10000 nM

# Target: T2, Cannabinoid receptor 2 (Homo sapiens, UniProt P34972)
# Experiment: Agonist activity at human recombinant CB2 receptor expressed in Sf9 cells by GTP-europium binding assay
# Details: not given
# How it was run: as §1
# T2 sequence (P34972 whole entry): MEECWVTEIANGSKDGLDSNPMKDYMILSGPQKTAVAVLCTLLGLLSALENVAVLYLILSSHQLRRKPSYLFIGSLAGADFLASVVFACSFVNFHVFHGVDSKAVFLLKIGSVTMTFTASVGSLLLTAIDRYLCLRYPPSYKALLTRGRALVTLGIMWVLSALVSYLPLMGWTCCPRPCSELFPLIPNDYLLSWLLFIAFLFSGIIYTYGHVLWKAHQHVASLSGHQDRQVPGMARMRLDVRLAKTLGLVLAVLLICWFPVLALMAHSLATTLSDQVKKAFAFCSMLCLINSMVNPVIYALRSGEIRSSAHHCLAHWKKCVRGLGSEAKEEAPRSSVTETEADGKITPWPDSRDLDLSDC
row,Structure (SMILES),EC50
1,O=C(CCc1nc(-c2ccc(F)cc2Cl)no1)Nc1cnc2ccc(Cl)cc2c1,1400 nM
2,O=C(CCc1nc(-c2ccc(F)cc2Cl)no1)Nc1nnc(N2CCCCC2)s1,1.2 nM
3,N#Cc1cc(NC(=O)CCc2nc(-c3ccc(F)cc3Cl)no2)cnc1OCC(F)(F)F,14 nM

# Target: T1, Cannabinoid receptor 1
# Experiment: Agonist activity at human recombinant CB1 receptor expressed in Sf9 cells by GTP-europium binding assay relative to CP-55940
# Details: not given
# How it was run: as §1, with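 “µg/well). Incubation was 45 min at room temperature, then filtration and washing, with fluorescence read at 615 nm.” for “µg/well).”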
row,Structure (SMILES),Emax
1,O=C(CCc1nc(-c2ccc(F)cc2Cl)no1)Nc1cnc2ccc(Cl)cc2c1,82%
2,O=C(CCc1nc(-c2ccc(F)cc2Cl)no1)Nc1nnc(N2CCCCC2)s1,47%

# Target: T2, Cannabinoid receptor 2
# Experiment: Agonist activity at human recombinant CB2 receptor expressed in Sf9 cells by GTP-europium binding assay relative to CP-55940
# Details: not given
# How it was run: as §1, with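 “µg/well). Incubation was 45 min at room temperature, then filtration and washing, with fluorescence read at 615 nm.” for “µg/well).”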
row,Structure (SMILES),Emax
1,O=C(CCc1nc(-c2ccc(F)cc2Cl)no1)Nc1cnc2ccc(Cl)cc2c1,110%
2,O=C(CCc1nc(-c2ccc(F)cc2Cl)no1)Nc1nnc(N2CCCCC2)s1,98%
3,N#Cc1cc(NC(=O)CCc2nc(-c3ccc(F)cc3Cl)no2)cnc1OCC(F)(F)F,110%

# Target: T1, Cannabinoid receptor 1
# Experiment: Agonist activity at human recombinant CB1 receptor expressed in CHO-K1 cells assessed as inhibition of forskolin-stimulated intracellular cAMP level
# Format: functional, cell-based
# Details: not given
# How it was run: (§2)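 CHO-K1 cells stably expressing human or rat CB1 or CB2 were used. Compounds were diluted from DMSO into HBSS/HEPES/BSA buffer containing 60 µM forskolin, then combined with 5000 cells/well plus Alexa647 anti-cAMP antibody, 1 h at room temperature. A biotinylated-cAMP detection mix was added for another 1 h.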
row,Structure (SMILES),EC50
1,O=C(CCc1nc(-c2ccc(F)cc2Cl)no1)Nc1cnc2ccc(Cl)cc2c1,710 nM
2,O=C(CCc1nc(-c2ccc(F)cc2Cl)no1)Nc1nnc(N2CCCCC2)s1,> 1000 nM
3,N#Cc1cc(NC(=O)CCc2nc(-c3ccc(F)cc3Cl)no2)cnc1OCC(F)(F)F,> 1000 nM

# Target: T2, Cannabinoid receptor 2
# Experiment: Agonist activity at human recombinant CB2 receptor expressed in CHO-K1 cells assessed as inhibition of forskolin-stimulated intracellular cAMP level
# Format: functional, cell-based
# Details: not given
# How it was run: as §2
row,Structure (SMILES),EC50
1,O=C(CCc1nc(-c2ccc(F)cc2Cl)no1)Nc1cnc2ccc(Cl)cc2c1,0.5 nM
2,O=C(CCc1nc(-c2ccc(F)cc2Cl)no1)Nc1nnc(N2CCCCC2)s1,0.8 nM
3,N#Cc1cc(NC(=O)CCc2nc(-c3ccc(F)cc3Cl)no2)cnc1OCC(F)(F)F,31 nM

# Target: T1, Cannabinoid receptor 1
# Experiment: Agonist activity at human recombinant CB1 receptor expressed in CHO-K1 cells assessed as inhibition of forskolin-stimulated intracellular cAMP level relative to CP-55940
# Format: functional, cell-based
# Details: not given
# How it was run: as §2, with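 “h. Emission at 665 nm gave concentration-response curves and EC50; Emax is expressed as a percentage of the reference agonist maximum.” for “h.”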
row,Structure (SMILES),Emax
1,O=C(CCc1nc(-c2ccc(F)cc2Cl)no1)Nc1cnc2ccc(Cl)cc2c1,57%
2,O=C(CCc1nc(-c2ccc(F)cc2Cl)no1)Nc1nnc(N2CCCCC2)s1,38%

# Target: T2, Cannabinoid receptor 2
# Experiment: Agonist activity at human recombinant CB2 receptor expressed in CHO-K1 cells assessed as inhibition of forskolin-stimulated intracellular cAMP level relative to CP-55940
# Format: functional, cell-based
# Details: not given
# How it was run: as §2, with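 “h. Emission at 665 nm gave concentration-response curves and EC50; Emax is expressed as a percentage of the reference agonist maximum.” for “h.”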
row,Structure (SMILES),Emax
1,O=C(CCc1nc(-c2ccc(F)cc2Cl)no1)Nc1cnc2ccc(Cl)cc2c1,99%
2,O=C(CCc1nc(-c2ccc(F)cc2Cl)no1)Nc1nnc(N2CCCCC2)s1,98%
3,N#Cc1cc(NC(=O)CCc2nc(-c3ccc(F)cc3Cl)no2)cnc1OCC(F)(F)F,97%

# Target: Cannabinoid receptor 1 (Rattus norvegicus, UniProt P20272)
# Experiment: Agonist activity at rat recombinant CB1 receptor expressed in CHO-K1 cells assessed as inhibition of forskolin-stimulated intracellular cAMP level
# Format: functional, cell-based
# Details: not given
# How it was run: as §2
# Chain of Cannabinoid receptor 1 (Rattus norvegicus, UniProt P20272) (P20272 whole entry): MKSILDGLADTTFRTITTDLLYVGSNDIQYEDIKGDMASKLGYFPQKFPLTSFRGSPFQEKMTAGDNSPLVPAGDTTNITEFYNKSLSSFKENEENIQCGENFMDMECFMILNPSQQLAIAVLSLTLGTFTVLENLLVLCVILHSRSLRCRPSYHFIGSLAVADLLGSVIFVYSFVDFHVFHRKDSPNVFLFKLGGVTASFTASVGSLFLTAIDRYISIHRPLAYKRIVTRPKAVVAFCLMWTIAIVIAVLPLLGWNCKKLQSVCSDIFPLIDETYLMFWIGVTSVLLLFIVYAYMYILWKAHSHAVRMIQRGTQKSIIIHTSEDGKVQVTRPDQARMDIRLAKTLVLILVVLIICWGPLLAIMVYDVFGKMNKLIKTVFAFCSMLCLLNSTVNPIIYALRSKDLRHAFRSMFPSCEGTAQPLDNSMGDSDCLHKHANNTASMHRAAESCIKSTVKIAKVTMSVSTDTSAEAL
row,Structure (SMILES),EC50
1,O=C(CCc1nc(-c2ccc(F)cc2Cl)no1)Nc1cnc2ccc(Cl)cc2c1,130 nM
2,O=C(CCc1nc(-c2ccc(F)cc2Cl)no1)Nc1nnc(N2CCCCC2)s1,220 nM
3,N#Cc1cc(NC(=O)CCc2nc(-c3ccc(F)cc3Cl)no2)cnc1OCC(F)(F)F,> 1000 nM

# Target: T3, Cannabinoid receptor 2 (Rattus norvegicus, UniProt Q9QZN9)
# T3 sequence (Q9QZN9 whole entry): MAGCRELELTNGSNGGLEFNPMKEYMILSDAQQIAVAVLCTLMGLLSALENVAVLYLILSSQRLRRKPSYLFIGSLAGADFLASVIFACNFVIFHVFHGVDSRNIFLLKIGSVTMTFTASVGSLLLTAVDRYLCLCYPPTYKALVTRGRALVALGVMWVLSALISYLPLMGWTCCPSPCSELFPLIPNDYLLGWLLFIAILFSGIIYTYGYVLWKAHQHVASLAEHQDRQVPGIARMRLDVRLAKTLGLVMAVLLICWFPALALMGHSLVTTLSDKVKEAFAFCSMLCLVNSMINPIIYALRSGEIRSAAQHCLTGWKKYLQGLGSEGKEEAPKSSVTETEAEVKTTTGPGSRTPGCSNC
# Experiment: Agonist activity at rat recombinant CB2 receptor expressed in CHO-K1 cells assessed as inhibition of forskolin-stimulated intracellular cAMP level
# Format: functional, cell-based
# Details: not given
# How it was run: as §2, with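 “h. Emission at 665 nm gave concentration-response curves and EC50; Emax is expressed as a percentage of the reference agonist maximum.” for “h.”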
row,Structure (SMILES),EC50
1,O=C(CCc1nc(-c2ccc(F)cc2Cl)no1)Nc1cnc2ccc(Cl)cc2c1,11 nM
2,O=C(CCc1nc(-c2ccc(F)cc2Cl)no1)Nc1nnc(N2CCCCC2)s1,1.1 nM
3,N#Cc1cc(NC(=O)CCc2nc(-c3ccc(F)cc3Cl)no2)cnc1OCC(F)(F)F,3.1 nM

# Target: Cannabinoid receptor 1 (Rattus norvegicus) (UniProt P20272)
# Experiment: Agonist activity at rat recombinant CB1 receptor expressed in CHO-K1 cells assessed as inhibition of forskolin-stimulated intracellular cAMP level relative to CP-55940
# Format: functional, cell-based
# Details: not given
# How it was run: as §2, with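 “h. Emission at 665 nm gave concentration-response curves and EC50; Emax is expressed as a percentage of the reference agonist maximum.” for “h.”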
# Chain of Cannabinoid receptor 1 (Rattus norvegicus) (P20272 whole entry): as the sequence (P20272 whole entry) above
row,Structure (SMILES),Emax
1,O=C(CCc1nc(-c2ccc(F)cc2Cl)no1)Nc1cnc2ccc(Cl)cc2c1,99%
2,O=C(CCc1nc(-c2ccc(F)cc2Cl)no1)Nc1nnc(N2CCCCC2)s1,87%

# Target: T4, Cannabinoid receptor 2 (Rattus norvegicus) (UniProt Q9QZN9)
# T4 sequence (whole entry): T3 sequence (Q9QZN9 whole entry)
# Experiment: Agonist activity at rat recombinant CB2 receptor expressed in CHO-K1 cells assessed as inhibition of forskolin-stimulated intracellular cAMP level relative to CP-55940
# Format: functional, cell-based
# Details: not given
# How it was run: as §2, with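 “h. Emission at 665 nm gave concentration-response curves and EC50; Emax is expressed as a percentage of the reference agonist maximum.” for “h.”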
row,Structure (SMILES),Emax
1,O=C(CCc1nc(-c2ccc(F)cc2Cl)no1)Nc1cnc2ccc(Cl)cc2c1,97%
2,O=C(CCc1nc(-c2ccc(F)cc2Cl)no1)Nc1nnc(N2CCCCC2)s1,98%
3,N#Cc1cc(NC(=O)CCc2nc(-c3ccc(F)cc3Cl)no2)cnc1OCC(F)(F)F,100%

# Tested on: not listed separately
# Experiment: Metabolic stability in human liver microsomes
# Format: ADME, Microsome
# Details: read-out: Stability
row,Structure (SMILES),microsomal CLint
1,O=C(CCc1nc(-c2ccc(F)cc2Cl)no1)Nc1cnc2ccc(Cl)cc2c1,< 100 µL/min/mg
2,O=C(CCc1nc(-c2ccc(F)cc2Cl)no1)Nc1nnc(N2CCCCC2)s1,< 100 µL/min/mg

# Tested on: not listed separately
# Experiment: Metabolic stability in rat liver microsomes
# Format: ADME, Microsome
# Details: read-out: Stability
row,Structure (SMILES),microsomal CLint
1,O=C(CCc1nc(-c2ccc(F)cc2Cl)no1)Nc1cnc2ccc(Cl)cc2c1,< 100 µL/min/mg
2,O=C(CCc1nc(-c2ccc(F)cc2Cl)no1)Nc1nnc(N2CCCCC2)s1,< 100 µL/min/mg

# Tested on: not listed separately
# Experiment: Solubility in simulated intestinal fluid
# Format: physicochemical
# Details: read-out: Stability
row,Structure (SMILES),solubility
1,N#Cc1cc(NC(=O)CCc2nc(-c3ccc(F)cc3Cl)no2)cnc1OCC(F)(F)F,24 µg/mL

# Tested on: not listed separately
# Experiment: Cmax in rat at 10 mg/kg, po
# Format: ADME, organism-based
# Parameters: dose 10 mg/kg, route oral
# Details: in vivo
row,Structure (SMILES),Cmax
1,N#Cc1cc(NC(=O)CCc2nc(-c3ccc(F)cc3Cl)no2)cnc1OCC(F)(F)F,3400 ng/mL

# Tested on: not listed separately
# Experiment: AUC in rat at 10 mg/kg, po
# Format: ADME, organism-based, Plasma
# Parameters: dose 10 mg/kg, route oral
# Details: plasma
row,Structure (SMILES),AUC
1,N#Cc1cc(NC(=O)CCc2nc(-c3ccc(F)cc3Cl)no2)cnc1OCC(F)(F)F,21000 ng·h/mL

# Tested on: not listed separately
# Experiment: Oral bioavailability in rat at 10 mg/kg
# Format: ADME, organism-based
# Details: in vivo
row,Structure (SMILES),bioavailability
1,N#Cc1cc(NC(=O)CCc2nc(-c3ccc(F)cc3Cl)no2)cnc1OCC(F)(F)F,36%

# Tested on: not listed separately
# Experiment: Half life in rat at 10 mg/kg, po
# Format: ADME, organism-based
# Parameters: dose 10 mg/kg, route oral
# Details: in vivo
row,Structure (SMILES),half-life
1,N#Cc1cc(NC(=O)CCc2nc(-c3ccc(F)cc3Cl)no2)cnc1OCC(F)(F)F,3.1 h

# Reference: ChEMBL document CHEMBL1156631 (J Med Chem, 2008)
